{"source": "ChEMBL document CHEMBL1148742", "about": "“Structure-activity relationship of 2-oxoamide inhibition of group IVA cytosolic phospholipase A2 and group V secreted phospholipase A2” (2007)", "key": {"[1]": {"organism": "Homo sapiens", "assay": "Inhibition of GV sPLA2 at 0.091 mole fraction", "method_in_brief": "(§1)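 Recombinant human GV sPLA2, expressed in E. coli as inclusion bodies, sulfonated, refolded and purified (>90%). Enzyme (40 ng) in 50 mM Tris-HCl pH 8.0, 5 mM CaCl2, with mixed micelles of 100 µM 1-palmitoyl-2-[14C]palmitoyl PC and 400 µM Triton X-100, in 1% DMSO. Incubated 10-60 min at 40 °C; released [14C]-palmitic acid measured by modified Dole extraction. Inhibitor dose expressed as mole fraction.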"}, "[2]": {"organism": "Homo sapiens", "assay": "Inhibition of human GIVA cPLA2", "method_in_brief": "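Pure native human GIVA cPLA2 (10 ng) in 100 mM HEPES pH 7.5, 80 µM CaCl2, 0.1 mg/mL fatty acid-free BSA, 2 mM DTT. Substrate was mixed micelles of 97 µM 1-palmitoyl-2-[14C]arachidonoyl PC, 3 µM PIP2 and 400 µM Triton X-100, in 1% DMSO. Incubated 10-60 min at 40 °C; [14C]-AA release measured by modified Dole assay and compared with DMSO-only control. XI(50) expressed as mole fraction of inhibitor over inhibitor plus substrate plus detergent.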"}, "[3]": {"organism": "Homo sapiens", "assay": "Inhibition of GV sPLA2 at 0.040 mole fraction", "method_in_brief": "as §1"}, "[4]": {"organism": "Homo sapiens", "assay": "Inhibition of GV sPLA2 at 0.048 mole fraction", "method_in_brief": "as §1"}, "[5]": {"tested_on": "Rattus norvegicus", "assay": "Antiinflammatory activity against carrageenan-induced paw edema in rat", "assay_type": "functional", "method_in_brief": "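Compound given ip at the same time as intradermal carrageenan into the rat paw; rats were euthanized after 3.5 h. Edema was taken as injected minus uninjected paw weight and expressed as percent inhibition versus controls. Four doses were used, each on two groups of five animals, averaged over two experiments. ED50 was derived from the four doses; Student's t-test was used.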"}, "[6]": {"tested_on": "Rattus norvegicus", "assay": "Analgesic activity in rat assessed as decrease in writhes at 0.0001 mmol/kg, ip", "assay_type": "functional", "set-up": "scale not given: the % may be the effect or the level left", "method_in_brief": "(§2)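 Rat writhing test: compound given ip 30 min before ip acetic acid. Each animal's total writhes were compared with a vehicle-treated control group, and analgesic activity was expressed as percent decrease in writhes.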"}, "[7]": {"tested_on": "Rattus norvegicus", "assay": "Analgesic activity in rat assessed as decrease in writhes at 0.0165 mmol/kg, ip", "assay_type": "functional", "set-up": "scale not given: the % may be the effect or the level left", "method_in_brief": "as §2"}, "[8]": {"tested_on": "Rattus norvegicus", "assay": "Analgesic activity in rat assessed as decrease in writhes at 0.008 mmol/kg, ip", "assay_type": "functional", "set-up": "scale not given: the % may be the effect or the level left", "method_in_brief": "as §2"}, "[9]": {"tested_on": "Rattus norvegicus", "assay": "Analgesic activity in rat assessed as decrease in writhes at 0.01 mmol/kg, ip", "assay_type": "functional", "set-up": "scale not given: the % may be the effect or the level left", "method_in_brief": "as §2"}, "[10]": {"tested_on": "Rattus norvegicus", "assay": "Analgesic activity in rat assessed as decrease in writhes at 0.00005 mmol/kg, ip", "assay_type": "functional", "set-up": "scale not given: the % may be the effect or the level left", "method_in_brief": "as §2"}, "[11]": {"organism": "Homo sapiens", "assay": "Inhibition of GV sPLA2 at 0.02 mole fraction", "method_in_brief": "as §1"}, "[12]": {"organism": "Homo sapiens", "assay": "Inhibition of GV sPLA2 at 0.01 mole fraction", "method_in_brief": "as §1"}}, "data": [{"smiles": "CCCCCCCCCCCCCCCCNC(=O)C(=O)CC", "values": [{"measurement": "inhibition", "setting": "[1]", "value": 30, "unit": "%"}]}, {"smiles": "CCCCCCCC/C=C\\CCCCCCCC(=O)C(=O)NCCCC(=O)OC", "values": [{"measurement": "XI50", "setting": "[2]", "value": 0.012}, {"measurement": "inhibition", "setting": "[3]", "value": 24, "unit": "%"}]}, {"smiles": "CCCCCCC(=O)C(=O)NCCCC(=O)O", "values": [{"measurement": "inhibition", "setting": "[4]", "value": 27, "unit": "%"}]}, {"smiles": "CCCCCCCC/C=C\\CCCCCCCC(=O)C(=O)NCCCC(=O)O", "values": [{"measurement": "XI50", "setting": "[2]", "value": 0.011}, {"measurement": "ED50", "setting": "[5]", "value": 0.1, "unit": "µmol/kg"}, {"measurement": "Activity", "setting": "[6]", "value": 53, "unit": "%"}]}, {"smiles": "CCCCCCCCCCC(=O)C(=O)N[C@@H](CCCC)CCC(=O)O", "values": [{"measurement": "XI50", "setting": "[2]", "value": 0.009}]}, {"smiles": "CCCCCCCCCCC(=O)C(=O)N[C@@H](CCC(=O)OC)COC(=O)NCCCCCCCC", "values": [{"measurement": "XI50", "setting": "[2]", "value": 0.02}]}, {"smiles": "COC(=O)CCCNC(=O)C(=O)CCCc1ccccc1", "values": [{"measurement": "inhibition", "setting": "[1]", "value": 48, "unit": "%"}]}, {"smiles": "CCCCCCCCCCC(=O)C(=O)N[C@@H](CCC(=O)O)C(=O)NCC", "values": [{"measurement": "inhibition", "setting": "[1]", "value": 30, "unit": "%"}]}, {"smiles": "CCCCCCCCCCCCCC(=O)C(=O)N[C@@H](CCCC)CCCCC(=O)O", "values": [{"measurement": "XI50", "setting": "[2]", "value": 0.013}, {"measurement": "inhibition", "setting": "[1]", "value": 22, "unit": "%"}]}, {"smiles": "CCCCCCCCCCCCCCC(=O)C(=O)N[C@@H](CCC(=O)O)C(=O)NCCCCCCCCCC", "values": [{"measurement": "XI50", "setting": "[2]", "value": 0.025}, {"measurement": "inhibition", "setting": "[1]", "value": 33, "unit": "%"}, {"measurement": "Activity", "setting": "[7]", "value": 11, "unit": "%"}, {"measurement": "ED50", "setting": "[5]", "value": 16.5, "unit": "µmol/kg"}]}, {"smiles": "CCCCCCCCCCCCCCC(=O)C(=O)N[C@@H](CCCC)CCC(=O)O", "values": [{"measurement": "XI50", "setting": "[2]", "value": 0.008}, {"measurement": "Activity", "setting": "[8]", "value": 65, "unit": "%"}, {"measurement": "ED50", "setting": "[5]", "value": 8, "unit": "µmol/kg"}]}, {"smiles": "CCCCCCCCCCC(=O)C(=O)N[C@@H](CCCC)CCCCC(=O)O", "values": [{"measurement": "XI50", "setting": "[2]", "value": 0.025}, {"measurement": "inhibition", "setting": "[1]", "value": 22, "unit": "%"}, {"measurement": "Activity", "setting": "[9]", "value": 33, "unit": "%"}, {"measurement": "ED50", "setting": "[5]", "value": 10, "unit": "µmol/kg"}]}, {"smiles": "COC(=O)CCCNC(=O)C(=O)CCCCc1ccccc1", "values": [{"measurement": "inhibition", "setting": "[1]", "value": 31, "unit": "%"}]}, {"smiles": "NC(=O)C(=O)CCCCc1ccccc1", "values": [{"measurement": "inhibition", "setting": "[1]", "value": 45, "unit": "%"}]}, {"smiles": "CCCCCCCCCCC(=O)C(=O)N[C@@H](CCC(=O)O)COC(=O)NCCCCCCCC", "values": [{"measurement": "inhibition", "setting": "[1]", "value": 60, "unit": "%"}]}, {"smiles": "O=C(O)CCCNC(=O)C(=O)CCCc1ccccc1", "values": [{"measurement": "inhibition", "setting": "[1]", "value": 34, "unit": "%"}]}, {"smiles": "CCCCCCCCCCCCCCC(=O)C(=O)NCCCC(=O)OC", "values": [{"measurement": "inhibition", "setting": "[1]", "value": 22, "unit": "%"}]}, {"smiles": "O=C(O)CCCNC(=O)C(=O)CCCCc1ccccc1", "values": [{"measurement": "inhibition", "setting": "[1]", "value": 27, "unit": "%"}]}, {"smiles": "CCCCCCCCCCCCCCC(=O)C(=O)N[C@@H](CCCC)COC(=O)NCCCCCCCC", "values": [{"measurement": "inhibition", "setting": "[1]", "value": 20, "unit": "%"}]}, {"smiles": "CCCCCCCCCCCCCCC(=O)C(=O)N[C@@H](CCCC)CCCC(=O)O", "values": [{"measurement": "XI50", "setting": "[2]", "value": 0.005}, {"measurement": "Activity", "setting": "[10]", "value": 71, "unit": "%"}, {"measurement": "ED50", "setting": "[5]", "value": 0.05, "unit": "µmol/kg"}]}, {"smiles": "CCCCCCCCCCCCCC(=O)C(=O)N[C@@H](CCCC)CC(=O)O", "values": [{"measurement": "XI50", "setting": "[2]", "value": 0.027}]}, {"smiles": "CCCCCCCC/C=C\\CCCCCCCCNC(=O)C(=O)CCCCCCCCCCCCCC", "values": [{"measurement": "inhibition", "setting": "[11]", "value": 37, "unit": "%"}]}, {"smiles": "CCCCCCCCCCCCCC(=O)C(=O)N[C@@H](CCCC)CCCC(=O)O", "values": [{"measurement": "XI50", "setting": "[2]", "value": 0.005}, {"measurement": "inhibition", "setting": "[1]", "value": 26, "unit": "%"}]}, {"smiles": "CCCCCCCCCCCCCC(=O)C(=O)N[C@@H](CCCC)CCC(=O)O", "values": [{"measurement": "XI50", "setting": "[2]", "value": 0.01}, {"measurement": "inhibition", "setting": "[1]", "value": 30, "unit": "%"}]}, {"smiles": "CCCCCCCC/C=C\\CCCCCCCCNC(=O)C(=O)CCCCCC", "values": [{"measurement": "inhibition", "setting": "[12]", "value": 22, "unit": "%"}]}, {"smiles": "CCCCCCCCCCC(=O)C(=O)N[C@@H](CCCC)C(=O)O", "values": [{"measurement": "inhibition", "setting": "[1]", "value": 60, "unit": "%"}]}, {"smiles": "CCCCCCCCCCC(=O)C(=O)N[C@@H](CCC(=O)O)C(=O)O", "values": [{"measurement": "inhibition", "setting": "[1]", "value": 15, "unit": "%"}]}, {"smiles": "CCCCCCC(=O)C(=O)N[C@H](CCC(=O)O)Cc1ccccc1", "values": [{"measurement": "inhibition", "setting": "[1]", "value": 14, "unit": "%"}]}, {"smiles": "CCCCCCCCCCC(=O)C(=O)N[C@H](CCC(=O)O)C(=O)NCC", "values": [{"measurement": "inhibition", "setting": "[1]", "value": 12, "unit": "%"}]}, {"smiles": "CCCCCCCCCCCCCCC(=O)C(=O)NCCCC(=O)O", "values": [{"measurement": "XI50", "setting": "[2]", "value": 0.017}]}]}
